SIRT5 block: blocks human SIRT5 desuccinylation of peptide; AID 652115; Q9NXA8; inhibition, % at 15 µM; 330,000 tested, 1.1% active; Purified SirT5, succinyl-peptide AMC, trypsin-coupled fluorescence; in the data active means inhibition above about 15%; inconclusive means no clear call, values can overlap the other calls
E-sel inducer: E-selectin induction on HUVECs. P16581. HUVEC E-selectin immunofluorescence imaging; normalized: neutral wells 0, TNF-alpha wells 100. activation, % at 7.58 µM. 260,000 tested, 0.37% active. AID 686992;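 active means mean E-selectin-positive cell signal at least 10% of the positive control, reached in at least 60% of replicates, without over 20% cell loss; inconclusive means no rule given, readout overlaps actives, possibly toxicity-flagged; inactive means the rest, including those meeting only one limit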
Target sequence (P16581 whole entry, looked up): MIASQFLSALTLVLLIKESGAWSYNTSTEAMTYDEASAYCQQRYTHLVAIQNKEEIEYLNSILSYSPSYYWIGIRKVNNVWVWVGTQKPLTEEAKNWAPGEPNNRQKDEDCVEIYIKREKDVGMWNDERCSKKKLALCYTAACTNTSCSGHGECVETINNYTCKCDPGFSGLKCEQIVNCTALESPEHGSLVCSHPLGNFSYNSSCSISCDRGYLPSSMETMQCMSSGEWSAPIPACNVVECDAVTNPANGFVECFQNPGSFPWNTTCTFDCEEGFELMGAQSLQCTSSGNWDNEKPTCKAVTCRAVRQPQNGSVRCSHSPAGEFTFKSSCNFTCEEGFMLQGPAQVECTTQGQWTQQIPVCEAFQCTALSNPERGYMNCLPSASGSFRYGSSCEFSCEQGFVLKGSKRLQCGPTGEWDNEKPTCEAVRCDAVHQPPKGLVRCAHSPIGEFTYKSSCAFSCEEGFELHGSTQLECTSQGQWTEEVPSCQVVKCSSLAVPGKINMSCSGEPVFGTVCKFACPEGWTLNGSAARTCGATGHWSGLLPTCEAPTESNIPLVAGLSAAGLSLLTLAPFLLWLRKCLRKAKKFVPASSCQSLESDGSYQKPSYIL
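Assay system: HUVEC primary endothelial cells. Input: 3,000 HUVEC seeded per well. Doses: one compound dose added by pin transfer. Read-out basis: % PE-positive cells. Benchmarks: TNF-alpha high, DMSO low. Detection: immunofluorescence imaging. Buffer or medium: EGM-2, gelatin.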
DENV2 CPE rescue: inhibitors of DENV2 cytopathic effect; DENV2-infected cells, cytopathic effect rescue, plate reader; CPE inhibition, % at 9.99 µM; 350,000 tested, 1.7% active; AID 651640; in the data active means CPE inhibition above about 20%, passing the limit was not always enough; inconclusive means no clear call, values can overlap the other calls; tested in BHK-21 cells
Large screens that a line does not name were inactive; ! = repeats disagree. Shown are actives, neighbours in structure and some others; about 2.9% of the full set was active somewhere.

C[C@H](CO)N1C[C@H](C)[C@H](CN(C)Cc2ccccc2)Oc2cc(/C=C/c3ccccc3)ccc2S1(=O)=O	SIRT5 block 21
COc1ccc(CN(C)C[C@H]2Oc3ccc(NC(=O)C4CCCCC4)cc3C(=O)N([C@@H](C)CO)C[C@H]2C)cc1	DENV2 CPE rescue 24.6
O=C(N/N=C/c1c[nH]c2ccccc12)c1ccccc1	SIRT5 block 100 (no result: E-sel inducer)
Cc1cc(C)n(C(C)CC(=O)Nc2ccc3c(c2)OCCO3)n1 (configuration not stated)	none (no result: E-sel inducer)
Cc1ccc(S(=O)(=O)Nc2ccc3c(c2)C(=O)N([C@@H](C)CO)C[C@H](C)[C@H](CN(C)C(=O)Cc2ccccc2)OCCCC[C@H](C)O3)cc1	DENV2 CPE rescue inconclusive (no result: E-sel inducer)
OC(c1ccc(Cl)cc1)c1ncc(-c2cccc(C(F)(F)F)c2)[nH]1 (configuration not stated)	none
COc1cccc(NC(=O)N(C)C[C@H]2OCc3ccccc3-c3c(n(C)c4ccccc34)C(=O)N([C@H](C)CO)C[C@@H]2C)c1	none
C[C@@H]1CCCCO[C@@H](CN(C)C(=O)CCCN(C)C)[C@H](C)CN([C@H](C)CO)C(=O)c2cc(NC(=O)Nc3ccc4c(c3)OCO4)ccc2O1	none (no result: SIRT5 block)
COc1ccc(OCCN(C)CC(=O)Nc2ccccc2SC)cc1	none
COc1ccc2c3c(n(C)c2c1)[C@@H](CO)N(C(=O)C1CCC1)CC31CN(C(=O)CN(C)C)C1	SIRT5 block 15
COc1ccccc1NC(=O)N1C[C@H]2[C@@H](c3ccccc31)[C@@H](CO)N2C(C)=O	none
CN(CCOC(=O)/C=C/c1ccccc1)C(C)(C)C	none (no result: SIRT5 block, E-sel inducer)
COc1cc(/C=C(/C#N)C(=O)NCc2ccccc2)cc(OC)c1OC	DENV2 CPE rescue 67.3 (no result: E-sel inducer)
CCN(CC(=O)Nc1ccc(NC(C)=O)cc1)C(=O)CCN1C(=O)c2cccc([N+](=O)[O-])c2C1=O	none
CC=Cc1ccc2n(c1=O)C[C@H]1[C@H](CO)[C@@H](C(=O)NCC)N(Cc3cccc(F)c3)[C@@H]21 (mixture of isomers)	none
C[C@H](CO)N1C[C@H](C)[C@H](CN(C)Cc2ccc(-c3ccccc3)cc2)Oc2ccc(NC(=O)CCCCCC(=O)Nc3ccccc3N)cc2CC1=O	none (no result: E-sel inducer)
C[C@H](CO)N1C[C@H](C)[C@@H](CN(C)Cc2ccccc2)Oc2cc(/C=C/c3ccccc3)ccc2S1(=O)=O	none
CCOC(=O)N1CCN(C(=O)CSc2ccc3nnc(-c4ccccn4)n3n2)CC1	SIRT5 block 16
CCOC(=O)c1cccc(NC(=O)c2ccc3c(c2)OCO3)c1	SIRT5 block 19 (no result: E-sel inducer)
CCOC(=O)c1ccc(NC(=S)Nc2ccc(Br)cc2N)cc1	none (no result: SIRT5 block, DENV2 CPE rescue)
C#CCNC(=O)C1=C[C@H](c2coc3ccccc3c2=O)C[C@H](OCc2ccc(CO)cc2)O1	none
Clc1ccc(CNC2CCN(Cc3ccccc3)CC2)cc1	none
Cc1cc(-c2ccc(S(=O)(=O)NCc3ccc(F)cc3)cc2)on1	none (no result: E-sel inducer)
CCN1C(=O)[C@H]2[C@@H](c3ccc(Cl)cc3)N3C(=O)CN(CCOC)C(=O)[C@@]3(C)[C@H]2C1=O	none
CCS(=O)(=O)N1CCC2(CC1)OCCN2S(=O)(=O)c1ccccc1	DENV2 CPE rescue 39.2
NC(=O)c1cccnc1Oc1ccc(Cl)cc1Cl	none
C[C@@H]1CN([C@@H](C)CO)S(=O)(=O)c2ccc(/C=C/c3ccccc3)cc2O[C@H]1CN(C)Cc1ccc(C(=O)O)cc1	SIRT5 block inconclusive
CCCCn1c(N)c(N(CCOC)C(=O)CN(C)S(=O)(=O)c2ccc(C)cc2)c(=O)[nH]c1=O	DENV2 CPE rescue inconclusive
CN1CCN(C(=O)C[C@@H]2CC[C@H]3[C@@H](COC[C@@H](O)CN3Cc3cccc(Cl)c3)O2)CC1	DENV2 CPE rescue 27.1
Cc1ccc(S(=O)(=O)N(C)C[C@H]2Oc3cc(C#CC4CCCC4)ccc3S(=O)(=O)N([C@H](C)CO)C[C@@H]2C)cc1	none
COc1ccc2c3c([nH]c2c1)[C@H](CO)N(C(C)=O)CC31CCN(C(=O)Nc2c(C)noc2C)CC1	none
Cc1noc(C)c1NC(=O)N[C@@H]1CC[C@H](CCNC(=O)C2CCCC2)O[C@H]1CO	none
CN(CC(=O)N1CCCCC1)S(=O)(=O)c1cccc2nsnc12	none
Cc1ccc2nc(-c3cccc(Br)c3)c(Cc3ccsc3)n2c1	DENV2 CPE rescue 24.4
C[C@H](CO)N1C[C@H](C)[C@@H](CN(C)C(=O)CN2CCOCC2)Oc2ncc(C3=CCCCC3)cc2C1=O	none
CC(C)OC(=O)CSc1nc(N2CCOCC2)c2c(c1C#N)CC(C)(C)OC2	none
CCc1cc(=O)oc2cc(C)cc(OC(C)C(=O)NCCCN3CCOCC3)c12 (configuration not stated)	none (no result: E-sel inducer)
Cc1ccc(-n2cc(CN3CCN(Cc4nccn4C)CC3)c(-c3ccc(F)cc3)n2)cc1	SIRT5 block 112.5, DENV2 CPE rescue inconclusive
N#Cc1ccc(-c2ccc([C@@H]3[C@@H](CO)N4CCCCN(C(=O)Nc5ccc(F)cc5)C[C@@H]34)cc2)cc1	none
CCN(CC)CCSc1nc(O)c(-c2ccccc2)c(=O)n1-c1ccccc1	SIRT5 block 16
CCCN1C[C@@H](C)[C@@H](OC)CN(C)C(=O)c2cc(NS(=O)(=O)c3ccccc3)ccc2OC[C@H]1C	none
O=C(NN=Cc1cccc2ccccc12)C(=O)NN=Cc1cccc2ccccc12	none
CCC(=O)N1CC2(C1)[C@@H](c1ccc(-c3ccccc3C)cc1)[C@@H](CO)N2C(=O)CC	DENV2 CPE rescue 36.8
CN(CC(=O)N1CCN(C2CCCCC2)CC1)S(=O)(=O)c1cccc2nsnc12	SIRT5 block 22.1 (no result: E-sel inducer, DENV2 CPE rescue)
COc1ccc(Cl)cc1NC(=O)CN(C)CC(=O)Nc1cc(OC)c(OC)c(OC)c1	SIRT5 block 15
Nc1ncnc2c1ncn2[C@@H]1O[C@H](CNC(=O)[C@@H]2C[C@H](F)CN2)[C@@H](O)[C@H]1O	none
COc1ccc(S(=O)(=O)N2CCCCN3[C@H](C2)[C@H](c2ccc(C#CC(C)C)cc2)[C@@H]3CO)cc1	SIRT5 block 16
Nc1nonc1-n1nnc(C(=O)N/N=C/c2ccc3c(c2)OCO3)c1-c1ccccc1	none (no result: E-sel inducer)
CNC(=O)C[C@H]1CC[C@H]2[C@@H](COc3ccc(NC(=O)c4ccc(OC)cc4)cc3C(=O)N2C)O1	none
O=C(C1CCCCC1)N1CC(=O)N2[C@@H](CO)[C@H](c3ccc(C#CCc4ccccc4)cc3)[C@@H]2C1	none
O=C(Nc1ccc(F)cc1)Nc1ccc2c(c1)[C@@H]1C[C@H](CC(=O)N3CCCCC3)O[C@@H](CO)[C@@H]1O2	none (no result: SIRT5 block)
CCOC(=O)CNC(=S)N(Cc1ccccc1F)C1CCCCC1	none
NC(=O)C1=C[C@@H](c2ccccc2)C[C@@H](OCc2ccc(CO)cc2)O1	none
CCOC(=O)c1sc(NC(=O)CSc2ncccn2)nc1C	none
N#C[C@@H]1[C@H](c2ccccc2-c2ccccc2)[C@@H](CO)N1C(=O)NC1CCCCC1	DENV2 CPE rescue 45
Cc1ccc(S(=O)(=O)NC(Cc2ccccc2)C(=O)O)cc1C (configuration not stated)	E-sel inducer 59
CC1(C(=O)NS(=O)(=O)c2ccccc2)CCN1C(=O)Cc1cccc2ccccc12 (configuration not stated)	none

Bioassay records as filed in PubChem.
